Test results: ChEMBL document CHEMBL3779840, “Discovery of 2-((3-Amino-4-methylphenyl)amino)-N-(2-methyl-5-(3-(trifluoromethyl)benzamido)phenyl)-4-(methylamino)pyrimidine-5-carboxamide (CHMFL-ABL-053) as a Potent, Selective, and Orally Available BCR-ABL/SRC/p38 Kinase Inhibitor for Chronic Myeloid Leukemia” (J Med Chem, 2016)
The source made the active and inactive calls. The rule behind the calls is not given here.

Experiments:
[1] = biological target: Mast/stem cell growth factor receptor Kit (Homo sapiens, UniProt P10721); experiment: Inhibition of His-tagged recombinant human c-Kit […] expressed in mammalian expression system
[2] = Mean residence time (0 to infinity) in Sprague-Dawley rat at 1 mg/kg, iv; type: ADME, organism-based; settings: in vivo
[3] = Antiproliferative activity against human U937 cells assessed as cell viability after 72 hrs by CellTiter-Glo or CCK-8 assay; type: functional; settings: U-937, 72 h
[4] = biological target: Tyrosine-protein kinase Lck (Homo sapiens) (UniProt P06239); experiment: Inhibition of partial length human wild type LCK expressed in bacterial expression system assessed as residual activity at 1 uM relative to control
[5] = biological target: T1, Bcr/Abl fusion protein (Homo sapiens) (UniProt P00519+P11274); experiment: Inhibition of BCR/ABL in human MEG01 cells assessed as downregulation of ERK phosphorylation at Thr202/Tyr204 site after 1 hr by immunoblotting method; type: cell-based; settings: MEG-01
In short: (§1)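 KU812, K562 and MEG-01 cells were exposed to compound at the indicated concentrations for 1 h. Whole-cell lysates were then analysed by Western blot for phosphorylated signaling proteins.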

[6] = biological target: Tyrosine-protein kinase HCK (Homo sapiens) (UniProt P08631); settings: BaF3
[7] = biological target: Tyrosine-protein kinase Blk (Homo sapiens) (UniProt P51451); settings: BaF3
[8] = test system: Bcr/Abl fusion protein (Homo sapiens), P00519+P11274 [Q252H]; settings: BaF3
[9] = biological target: T2, Mitogen-activated protein kinase 14 (Homo sapiens, UniProt Q16539); experiment: Inhibition of P38-alpha phosphorylation in human MEG01 cells at 0.01 to 3 uM after 1 hr by immunoblotting method; type: cell-based; settings: MEG-01; in short: as §1
[10] = Tmax in Sprague-Dawley rat at 10 mg/kg, po; type: ADME, organism-based; settings: in vivo
Mus musculus [11] = experiment: Toxicity in nu/nu mouse xenografted with K562 cells assessed as mortality at 25 and 50 mg/kg/day, qd administered through oral gavage for 16 days measured every day during compound dosing; type: organism-based; settings: in vivo, 384 h
In short: (§2)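 Female nu/nu mice carrying established K562 xenografts received oral treatment once daily at 25.0 or 50.0 mg/kg/d, or vehicle, starting when tumours reached 200 to 400 mm3. There were 5 animals per group and dosing lasted 16 days. Body weight was expressed relative to initial weight (set as 100%), and mortality was recorded. Data are given as mean ± SEM.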

[12] = biological target: Ephrin type-A receptor 8 (Homo sapiens) (UniProt P29322); experiment: Inhibition of partial length human wild type EPHA8 expressed in bacterial expression system assessed as residual activity at 1 uM relative to control
[13] = biological target: T2, Mitogen-activated protein kinase 14; experiment: Inhibition of P38-alpha phosphorylation in human K562 cells at 0.01 to 3 uM after 1 hr by immunoblotting method; type: cell-based; in short: as §1
[14] = biological target: T1, Bcr/Abl fusion protein (Homo sapiens); experiment: Inhibition of BCR/ABL in human K562 cells assessed as downregulation of CrkL phosphorylation at […] site after 1 hr by immunoblotting method; type: cell-based; in short: as §1
KU812 cell line = experiment: Induction of apoptosis in human KU812 cells assessed as increase in cleaved caspase3 level at 100 nM after 24 hrs by immunoblotting method; type: functional, cell-based
[15] = AUC(0 to infinity) in Sprague-Dawley rat at 1 mg/kg, iv; type: ADME, organism-based; set-up: dose 1 mg/kg, route intravenous, time infinity; settings: in vivo
[16] = Tmax in Sprague-Dawley rat at 1 mg/kg, iv; type: ADME, organism-based; settings: in vivo
[17] = biological target: T2, Mitogen-activated protein kinase 14; experiment: Inhibition of full length recombinant GST-tagged human p38-alpha expressed in Escherichia coli
In short: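 IC50 values were determined with the Invitrogen SelectScreen biochemical kinase assay.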

K562 = experiment: Antiproliferative activity against human K562 cells assessed as cell viability after 72 hrs by CellTiter-Glo or CCK-8 assay; type: functional; settings: K562, 72 h
[18] = biological target: Tyrosine-protein kinase Lck (Homo sapiens) (UniProt P06239); settings: BaF3
[19] = biological target: T1, Bcr/Abl fusion protein (Homo sapiens); experiment: Inhibition of BCR/ABL autophosphorylation at Y245 site in human K562 cells at 300 nM after 1 hr by immunoblotting method; type: cell-based; in short: as §1
[20] = biological target: T3, Proto-oncogene tyrosine-protein kinase Src (Homo sapiens, UniProt P12931); settings: BaF3
[21] = Oral bioavailability in Sprague-Dawley rat at 10 mg/kg; type: ADME, organism-based; settings: in vivo
Mus musculus [22] = experiment: Toxicity in nu/nu mouse xenografted with K562 cells assessed as decrease in body weight at 25 and 50 mg/kg/day, qd administered through oral gavage for 16 days measured every day during compound dosing; type: organism-based; settings: in vivo, 384 h; in short: as §2
[23] = biological target: T4, Discoidin domain-containing receptor 2 (Homo sapiens) (UniProt Q16832); experiment: Inhibition of partial length human wild type DDR2 expressed in mammalian expression system assessed as residual activity at 1 uM relative to control
T4 sequence (whole entry): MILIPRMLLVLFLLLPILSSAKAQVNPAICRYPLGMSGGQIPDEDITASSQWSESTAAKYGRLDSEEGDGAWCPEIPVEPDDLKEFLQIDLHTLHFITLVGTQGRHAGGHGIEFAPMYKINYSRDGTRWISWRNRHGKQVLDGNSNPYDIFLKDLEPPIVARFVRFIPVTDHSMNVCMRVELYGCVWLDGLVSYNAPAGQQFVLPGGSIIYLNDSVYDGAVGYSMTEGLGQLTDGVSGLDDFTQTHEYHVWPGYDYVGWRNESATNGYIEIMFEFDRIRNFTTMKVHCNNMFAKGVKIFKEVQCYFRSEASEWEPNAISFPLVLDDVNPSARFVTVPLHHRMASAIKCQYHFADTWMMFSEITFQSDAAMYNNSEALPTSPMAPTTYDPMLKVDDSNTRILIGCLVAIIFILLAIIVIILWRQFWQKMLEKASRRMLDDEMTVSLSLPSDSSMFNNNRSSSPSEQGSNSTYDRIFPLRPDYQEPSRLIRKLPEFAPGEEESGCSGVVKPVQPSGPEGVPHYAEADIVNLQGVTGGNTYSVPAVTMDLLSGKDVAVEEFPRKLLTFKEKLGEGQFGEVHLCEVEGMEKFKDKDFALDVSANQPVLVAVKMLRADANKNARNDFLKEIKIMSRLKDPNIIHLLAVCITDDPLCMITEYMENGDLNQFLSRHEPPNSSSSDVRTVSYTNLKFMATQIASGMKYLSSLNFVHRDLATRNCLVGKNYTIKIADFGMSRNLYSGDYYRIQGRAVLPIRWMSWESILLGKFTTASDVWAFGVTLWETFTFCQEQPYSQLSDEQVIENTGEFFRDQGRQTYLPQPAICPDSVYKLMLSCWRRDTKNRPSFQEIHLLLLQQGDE

[24] = biological target: T3, Proto-oncogene tyrosine-protein kinase Src; experiment: Inhibition of partial length human wild type SRC expressed in bacterial expression system assessed as residual activity at 1 uM relative to control

T1 sequence (P00519 whole entry, looked up, the tested form may be a part): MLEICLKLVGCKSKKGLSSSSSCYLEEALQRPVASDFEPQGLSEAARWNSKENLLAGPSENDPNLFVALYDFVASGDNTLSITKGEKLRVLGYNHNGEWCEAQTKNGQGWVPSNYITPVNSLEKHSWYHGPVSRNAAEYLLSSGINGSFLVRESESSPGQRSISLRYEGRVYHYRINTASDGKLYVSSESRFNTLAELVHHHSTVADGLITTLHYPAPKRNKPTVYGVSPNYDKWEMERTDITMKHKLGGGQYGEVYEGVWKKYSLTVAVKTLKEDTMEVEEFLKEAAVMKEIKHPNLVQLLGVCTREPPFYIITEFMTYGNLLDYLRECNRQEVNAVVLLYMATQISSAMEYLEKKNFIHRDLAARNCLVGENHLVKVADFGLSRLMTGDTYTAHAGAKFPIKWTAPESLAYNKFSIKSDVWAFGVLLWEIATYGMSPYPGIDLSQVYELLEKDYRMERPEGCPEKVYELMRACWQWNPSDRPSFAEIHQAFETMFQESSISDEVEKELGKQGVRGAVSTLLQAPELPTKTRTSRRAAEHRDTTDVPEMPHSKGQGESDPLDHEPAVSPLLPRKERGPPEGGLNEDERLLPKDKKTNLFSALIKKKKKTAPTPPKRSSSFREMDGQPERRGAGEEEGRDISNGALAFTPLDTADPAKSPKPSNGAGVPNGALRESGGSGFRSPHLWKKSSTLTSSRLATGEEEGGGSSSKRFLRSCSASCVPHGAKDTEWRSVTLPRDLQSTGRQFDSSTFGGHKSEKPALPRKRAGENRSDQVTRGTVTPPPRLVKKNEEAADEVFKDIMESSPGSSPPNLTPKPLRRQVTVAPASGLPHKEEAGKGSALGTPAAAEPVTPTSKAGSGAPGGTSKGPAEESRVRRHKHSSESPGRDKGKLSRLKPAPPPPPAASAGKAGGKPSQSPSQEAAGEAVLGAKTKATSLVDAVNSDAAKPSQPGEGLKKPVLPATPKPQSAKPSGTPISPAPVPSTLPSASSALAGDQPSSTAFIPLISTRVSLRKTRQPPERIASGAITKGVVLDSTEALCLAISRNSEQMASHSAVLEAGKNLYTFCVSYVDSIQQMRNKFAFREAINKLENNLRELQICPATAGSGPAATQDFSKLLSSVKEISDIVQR
T1 sequence (P11274 whole entry, looked up, the tested form may be a part): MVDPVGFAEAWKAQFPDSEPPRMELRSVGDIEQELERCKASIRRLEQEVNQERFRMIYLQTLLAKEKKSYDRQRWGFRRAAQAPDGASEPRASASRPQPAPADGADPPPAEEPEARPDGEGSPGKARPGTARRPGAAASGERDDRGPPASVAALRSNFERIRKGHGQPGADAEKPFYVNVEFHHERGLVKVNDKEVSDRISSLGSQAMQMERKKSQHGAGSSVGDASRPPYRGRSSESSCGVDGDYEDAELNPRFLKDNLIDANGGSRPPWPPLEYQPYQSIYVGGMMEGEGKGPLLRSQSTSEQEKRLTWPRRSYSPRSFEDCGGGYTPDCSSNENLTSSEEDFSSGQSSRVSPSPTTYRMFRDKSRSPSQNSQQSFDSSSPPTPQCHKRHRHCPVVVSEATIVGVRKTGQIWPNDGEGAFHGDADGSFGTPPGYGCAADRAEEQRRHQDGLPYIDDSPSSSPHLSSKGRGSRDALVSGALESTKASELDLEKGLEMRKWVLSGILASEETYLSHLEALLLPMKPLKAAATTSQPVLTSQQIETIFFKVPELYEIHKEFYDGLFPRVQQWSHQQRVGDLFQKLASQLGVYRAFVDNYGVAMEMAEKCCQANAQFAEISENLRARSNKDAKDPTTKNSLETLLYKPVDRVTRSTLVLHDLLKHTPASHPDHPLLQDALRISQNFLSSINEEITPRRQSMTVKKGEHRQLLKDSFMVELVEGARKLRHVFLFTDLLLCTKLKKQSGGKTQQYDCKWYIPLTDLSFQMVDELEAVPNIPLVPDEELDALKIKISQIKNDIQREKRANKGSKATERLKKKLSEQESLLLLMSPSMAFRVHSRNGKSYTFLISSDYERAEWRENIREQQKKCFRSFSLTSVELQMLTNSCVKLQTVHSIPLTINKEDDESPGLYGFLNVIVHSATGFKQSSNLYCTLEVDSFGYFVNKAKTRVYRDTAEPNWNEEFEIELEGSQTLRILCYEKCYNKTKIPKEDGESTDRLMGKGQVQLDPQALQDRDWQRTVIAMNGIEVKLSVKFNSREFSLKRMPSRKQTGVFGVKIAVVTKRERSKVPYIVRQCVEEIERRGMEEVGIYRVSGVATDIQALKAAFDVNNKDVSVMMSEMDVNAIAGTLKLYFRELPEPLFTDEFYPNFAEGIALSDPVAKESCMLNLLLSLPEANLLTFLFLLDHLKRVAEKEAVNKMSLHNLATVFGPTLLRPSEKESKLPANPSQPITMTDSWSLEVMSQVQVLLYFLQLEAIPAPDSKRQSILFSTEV
T2 sequence (Q16539 whole entry): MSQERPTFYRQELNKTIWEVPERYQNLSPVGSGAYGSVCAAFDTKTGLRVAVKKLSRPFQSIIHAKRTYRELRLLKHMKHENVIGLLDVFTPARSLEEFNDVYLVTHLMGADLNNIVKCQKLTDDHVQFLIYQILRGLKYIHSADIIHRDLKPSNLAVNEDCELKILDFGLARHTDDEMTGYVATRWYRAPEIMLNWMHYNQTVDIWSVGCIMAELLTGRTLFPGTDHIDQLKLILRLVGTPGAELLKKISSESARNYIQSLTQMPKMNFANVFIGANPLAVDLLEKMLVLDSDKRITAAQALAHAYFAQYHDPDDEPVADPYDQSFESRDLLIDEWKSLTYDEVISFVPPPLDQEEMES
T3 sequence (P12931 2-536 limits assumed): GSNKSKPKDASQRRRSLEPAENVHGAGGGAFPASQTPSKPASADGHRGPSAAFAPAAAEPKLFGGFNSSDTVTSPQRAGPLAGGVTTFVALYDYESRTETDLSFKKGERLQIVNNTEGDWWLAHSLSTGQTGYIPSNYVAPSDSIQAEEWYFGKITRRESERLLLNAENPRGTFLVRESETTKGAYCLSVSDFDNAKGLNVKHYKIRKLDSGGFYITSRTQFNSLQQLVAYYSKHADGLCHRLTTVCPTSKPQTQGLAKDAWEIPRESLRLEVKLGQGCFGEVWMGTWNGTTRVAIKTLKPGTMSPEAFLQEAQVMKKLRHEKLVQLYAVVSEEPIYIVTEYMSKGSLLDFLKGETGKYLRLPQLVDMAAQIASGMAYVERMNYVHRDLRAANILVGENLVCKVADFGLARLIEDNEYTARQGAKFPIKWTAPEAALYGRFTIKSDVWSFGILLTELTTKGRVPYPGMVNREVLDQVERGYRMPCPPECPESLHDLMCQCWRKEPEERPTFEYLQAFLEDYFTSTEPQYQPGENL
Chain of Tyrosine-protein kinase Lck (Homo sapiens) (P06239 2-509 limits assumed): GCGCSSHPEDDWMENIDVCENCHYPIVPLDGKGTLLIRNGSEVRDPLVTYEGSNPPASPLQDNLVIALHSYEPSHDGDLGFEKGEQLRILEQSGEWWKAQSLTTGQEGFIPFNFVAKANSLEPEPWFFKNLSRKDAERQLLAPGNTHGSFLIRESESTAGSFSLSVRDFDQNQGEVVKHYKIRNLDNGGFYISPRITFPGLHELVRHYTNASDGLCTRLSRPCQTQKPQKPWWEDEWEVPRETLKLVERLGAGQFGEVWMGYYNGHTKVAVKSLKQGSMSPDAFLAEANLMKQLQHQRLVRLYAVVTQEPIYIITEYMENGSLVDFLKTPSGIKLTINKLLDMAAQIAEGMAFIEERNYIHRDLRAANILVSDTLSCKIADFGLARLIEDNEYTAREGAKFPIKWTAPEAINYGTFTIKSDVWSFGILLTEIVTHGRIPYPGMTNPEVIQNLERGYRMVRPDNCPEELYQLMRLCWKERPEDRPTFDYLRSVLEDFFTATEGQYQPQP
Chain of Mast/stem cell growth factor receptor Kit (P10721 whole entry): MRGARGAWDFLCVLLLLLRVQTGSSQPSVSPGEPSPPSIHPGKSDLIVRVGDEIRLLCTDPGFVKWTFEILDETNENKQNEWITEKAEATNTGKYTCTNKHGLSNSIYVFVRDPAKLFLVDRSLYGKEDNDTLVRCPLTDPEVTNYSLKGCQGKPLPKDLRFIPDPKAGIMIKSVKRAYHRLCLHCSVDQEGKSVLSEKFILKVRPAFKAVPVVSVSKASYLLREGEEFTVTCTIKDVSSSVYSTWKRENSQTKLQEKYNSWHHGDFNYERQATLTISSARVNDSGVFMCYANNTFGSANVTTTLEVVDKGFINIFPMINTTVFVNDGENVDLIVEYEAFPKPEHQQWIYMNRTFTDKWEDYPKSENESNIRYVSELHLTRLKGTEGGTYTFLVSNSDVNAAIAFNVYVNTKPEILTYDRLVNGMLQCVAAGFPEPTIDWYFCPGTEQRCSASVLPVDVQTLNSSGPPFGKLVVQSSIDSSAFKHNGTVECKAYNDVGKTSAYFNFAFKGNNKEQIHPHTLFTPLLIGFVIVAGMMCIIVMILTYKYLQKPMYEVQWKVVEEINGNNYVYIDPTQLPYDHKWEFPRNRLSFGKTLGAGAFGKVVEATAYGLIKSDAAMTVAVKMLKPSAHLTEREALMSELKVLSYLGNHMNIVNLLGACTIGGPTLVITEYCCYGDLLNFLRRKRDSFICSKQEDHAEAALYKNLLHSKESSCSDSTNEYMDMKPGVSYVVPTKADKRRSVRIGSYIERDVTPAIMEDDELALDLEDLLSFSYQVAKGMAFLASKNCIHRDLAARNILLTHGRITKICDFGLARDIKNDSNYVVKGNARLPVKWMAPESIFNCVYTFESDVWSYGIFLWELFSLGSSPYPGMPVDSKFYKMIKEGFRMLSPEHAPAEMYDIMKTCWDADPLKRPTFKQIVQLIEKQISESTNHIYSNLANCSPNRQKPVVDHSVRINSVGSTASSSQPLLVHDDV

Q: Which IC50 [1] does the source give for `CNc1nc(Nc2ccc(C)c(N)c2)ncc1C(=O)Nc1cc(NC(=O)c2cccc(C(F)(F)F)c2)ccc1C` here?
A: The IC50 was greater than 10 µM.

Q: And the MRT inf [2]?
A: The MRT inf was 3.1 h.

Q: What about the GI50 [3] of the same compound?
A: Its GI50 is greater than 10 µM.

Q: And the Activity [4]?
A: The Activity was 0.3%.

Q: What about the inhibition [5] of the same compound?
A: Its inhibition is “Dose-dependent effect”.

Q: And the GI50 [6]?
A: Its GI50 is 0.98 µM.

Q: What about the GI50 [7] of the same compound?
A: The GI50 was 1.1 µM.

Q: What about the GI50 [8] of the same compound?
A: Its GI50 is 0.14 µM.

Q: What about the inhibition [9] of the same compound?
A: The inhibition was “Active”.

Q: And the Tmax [10]?
A: The Tmax was 1 h.

Q: And the Activity (Mus musculus [11])?
A: Its Activity is “Non-toxic”.

Q: What about the Activity [12] of the same compound?
A: The Activity was 0.8%.

Q: What about the inhibition [13] of the same compound?
A: The inhibition was “Active”.

Q: And the inhibition [14]?
A: The inhibition was “Dose-dependent effect”.

Q: And the Activity (KU812 cell line)?
A: The Activity was “Active”.

Q: And the AUC(0-inf) [15]?
A: The AUC(0-inf) was 0.721 µg·h/mL.

Q: What about the Tmax [16] of the same compound?
A: The Tmax was 1.2 min.

Q: And the IC50 [17]?
A: The IC50 was 0.062 µM.

Q: And the GI50 (K562)?
A: The GI50 was 0.014 µM.

Q: What about the GI50 [18] of the same compound?
A: Its GI50 is 0.6 µM.

Q: What about the inhibition [19] of the same compound?
A: Its inhibition is “Active”.

Q: What about the GI50 [20] of the same compound?
A: The GI50 was 0.2 µM.

Q: And the bioavailability [21]?
A: Its bioavailability is 24.2%.

Q: And the Activity (Mus musculus [22])?
A: The Activity was “Non-toxic”.

Q: What about the Activity [23] of the same compound?
A: The Activity was 0%.

Q: And the Activity [24]?
A: The Activity was 0.5%.
